Test [1] is described as follows: Cytotoxicity against human HL60 cells after 72 hrs by MTT assay. The conditions noted are these: HL-60, 72 h. (Tetrazolium assays rely on reduction of a dye to a coloured formazan, in cell work by metabolically active cells.)
A short description of test [2]: Cytotoxicity against human HCT15 cells after 72 hrs by MTT assay. The settings on record: HCT-15, 72 h.
The nature of test [3]: Cytotoxicity against human HCT116 cells after 72 hrs by MTT assay. The test is classed as functional, cell-based. The conditions noted are these: HCT-116, 72 h. A digest of the protocol: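 Cells grown in RPMI 1640 with L-glutamine, 10% FCS, penicillin/streptomycin and fungizone at 37 °C under 5% CO2. Seeding was 2000 cells/well for HCT116 and HL60 and 600 for HCT15; compounds added after 24 h in DMSO (1% final). Viable cells read at 490 nm with MTS reagent.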

Test [4] is described as follows: Cytotoxicity against human HCT15 cells at 10 uM after 72 hrs by MTT assay. The settings on record: HCT-15, 72 h, read-out: INH.
Test [5] deals with MCF7. Briefly: Cytotoxicity against human MCF7 cells at 10 uM after 72 hrs by MTT assay. The conditions noted are these: MCF7, 72 h, read-out: INH.
Test [6] can be described thus: Cytotoxicity against human HL60 cells at 10 uM after 72 hrs by MTT assay. The conditions noted are these: HL-60, 72 h, read-out: INH.
Test [7] in a line: Cytotoxicity against human HCT116 cells at 10 uM after 72 hrs by MTT assay. The conditions noted are these: HCT-116, 72 h, read-out: INH.
The nature of test [8]: Cytotoxicity against human PC3 cells at 10 uM after 72 hrs by MTT assay. The conditions noted are these: PC-3, 72 h, read-out: INH.
Test [9] concerns HCT-15. The conditions noted are these: Homo sapiens, 10 uM.
The subject of test [10] is HCT-116. The settings on record: Homo sapiens, 10 uM.
The test system of test [11] is HL-60. The conditions noted are these: Homo sapiens, 10 uM.
In test [12] the test system is PC-3. The settings on record: Homo sapiens, 10 uM.

Drawing on ChEMBL document CHEMBL3352723, “6-(Hetero)Arylpurine nucleotides as inhibitors of the oncogenic target DNPH1: synthesis, structural studies and cytotoxic activities” (Eur J Med Chem, 2014), this text covers IC50 and inhibition for 9 molecules.

Each structure is given as a SMILES string. The source made the active and inactive calls. No cut-off for these calls is given here.

As usually defined, the IC50 is the midpoint of a concentration-inhibition curve. High values mean weaker potency in that assay, low ones greater potency in that assay. For `O=P(O)(O)OC[C@H]1O[C@@H](n2cnc3c(NCc4ccccc4)ncnc32)[C@H](O)[C@@H]1O`, the IC50 in test [1] came to 5000 nM; in test [2], 800 nM; in [3] it was 7700 nM.

Take `O=P(O)(O)OC[C@H]1O[C@@H](n2cnc3c(-c4cccc(Br)c4)ncnc32)[C@H](O)[C@@H]1O`: the IC50 in [1] was found to be 3900 nM; in test [2], 600 nM. The inhibition at 10 µM in test [4], in test [5], in test [6], in [7] and in test [8] was more than 90% in each case.

As to `O=C(O)c1ccc(-c2cccc(-c3ncnc4c3ncn4[C@@H]3O[C@H](COP(=O)(O)O)[C@@H](O)[C@H]3O)c2)cc1`, the inhibition at 10 µM in test [5] is more than 90%. The inhibition result in test [9], in test [10], in test [11] and in test [12] was “inactive” in each case.

Consider `O=P(O)(O)OC[C@H]1O[C@@H](n2cnc3c(-c4ccc(O)cc4)ncnc32)[C@H](O)[C@@H]1O`, for which the IC50 came to 500 nM in test [1], 300 nM in [2] and 4100 nM in test [3]. Further, the inhibition at 10 µM in [4], in [5], in test [6], in [7] and in [8] was more than 90% each time.

On to `O=P(O)(O)OC[C@H]1O[C@@H](n2cnc3c(-c4cccc(-c5cccc6c5sc5ccccc56)c4)ncnc32)[C@H](O)[C@@H]1O`, for which the inhibition at 10 µM in test [5] is more than 90%. The inhibition entry in test [9], in test [10], in test [11] and in [12] was “inactive” in each case.

`O=P(O)(O)OC[C@H]1O[C@@H](n2cnc3c(-c4ccoc4)ncnc32)[C@H](O)[C@@H]1O`: the figures for the concentration for half-maximal inhibition (IC50) in test [1], in test [2] and in [3] were 15400 nM, 1300 nM and 5500 nM, respectively. For the same molecule, the inhibition at 10 µM in test [4], in [5], in test [6], in test [7] and in test [8] was more than 90% throughout.

In the case of `O=P(O)(O)OC[C@H]1O[C@@H](n2cnc3c(-c4ccc(Cl)s4)ncnc32)[C@H](O)[C@@H]1O`, the 50% inhibitory concentration (IC50) was 6500 nM in test [1] and 1000 nM in test [2]. Further, the inhibition at 10 µM in [4], in test [5], in [6], in test [7] and in test [8] was more than 90% in each case.

For the molecule `O=P(O)(O)OC[C@H]1O[C@@H](n2cnc3c(-c4ccccc4)ncnc32)[C@H](O)[C@@H]1O`, the IC50 is 1700 nM in [1], 700 nM in [2] and 3200 nM in test [3]. The inhibition at 10 µM in [4], in [5], in [6], in test [7] and in [8] was more than 90% throughout.

In the case of `O=P(O)(O)OC[C@H]1O[C@@H](n2cnc3c(-c4ccc5cc[nH]c5c4)ncnc32)[C@H](O)[C@@H]1O`, the IC50 in [1] was 500 nM; in test [2] it was 1400 nM; in [3], more than 80000 nM. Moreover, the inhibition at 10 µM in [4], in test [5], in test [6], in [7] and in [8] was more than 90% each time.
